Shown are actives, neighbours in structure and some others; about 4.6% of the full set was active somewhere.
OX1R antag-1 = OX1R (HCRTR1) antagonists, primary screen, fluorescence, CHO/OX1R cells, Fluo-8 calcium, orexin A | Fluo-8 calcium fluorescence | inhibition, % at 5 µM | actives 0.43% (n = 330,000) | Orexin/Hypocretin receptor type 1 (Homo sapiens), O43613;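 active = inhibition above its plate's threshold, mean inhibition of all tested compounds on the plate plus 3 SD, cut at about 37% in these data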;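 note: 0% = orexin A challenge wells and 100% = SB-334867-A antagonist wells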
Target sequence (O43613 whole entry, looked up): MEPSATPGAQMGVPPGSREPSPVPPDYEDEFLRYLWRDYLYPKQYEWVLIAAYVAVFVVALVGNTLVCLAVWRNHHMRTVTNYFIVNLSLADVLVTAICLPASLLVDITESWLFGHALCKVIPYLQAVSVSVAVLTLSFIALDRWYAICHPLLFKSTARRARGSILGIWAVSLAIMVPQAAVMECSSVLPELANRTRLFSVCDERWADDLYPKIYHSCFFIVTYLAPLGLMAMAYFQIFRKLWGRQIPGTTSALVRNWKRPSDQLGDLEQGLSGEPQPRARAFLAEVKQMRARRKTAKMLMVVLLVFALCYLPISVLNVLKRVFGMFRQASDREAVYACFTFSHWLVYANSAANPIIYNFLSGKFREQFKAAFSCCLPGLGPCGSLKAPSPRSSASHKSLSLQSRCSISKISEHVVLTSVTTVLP
TAAR1 antagonist = human TAAR1 antagonists, primary screen, Fluo-8 calcium fluorescence, CHO RD-HGA16 cells. actives 1.5% (n = 360,000). antagonist. inhibition, % at 3 µM. Trace amine-associated receptor 1 (Homo sapiens), Q96RJ0. AID 624466, 2012;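 active = inhibition above a per-plate cutoff, the mean inhibition of test compounds on that plate plus 3 SD, cut at about 49% in these data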;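 note: 0% = DMSO plus EC80 beta-PEA response and 100% = DMSO alone without agonist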
Target sequence (Q96RJ0 whole entry, looked up): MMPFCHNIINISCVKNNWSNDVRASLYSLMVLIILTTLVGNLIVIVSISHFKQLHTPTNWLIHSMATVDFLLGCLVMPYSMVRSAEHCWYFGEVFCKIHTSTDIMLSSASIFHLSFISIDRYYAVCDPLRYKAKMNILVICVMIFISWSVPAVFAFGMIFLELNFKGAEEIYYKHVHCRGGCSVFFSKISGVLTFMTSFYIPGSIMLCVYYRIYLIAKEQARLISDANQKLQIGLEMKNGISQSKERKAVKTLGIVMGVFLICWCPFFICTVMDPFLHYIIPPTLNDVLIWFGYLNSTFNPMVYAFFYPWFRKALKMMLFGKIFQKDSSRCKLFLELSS
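Assay system: CHO-derived RD-HGA16 cells stably expressing human TAAR1 plus Gα16. Timing: 140 s kinetic read after compound, 140 s after agonist. Technique: kinetic Fluo-8 calcium fluorescence measurement. Measure: % inhibition of agonist calcium response.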
TAAR1 ag = human TAAR1 agonists, primary screen, Fluo-8 calcium fluorescence, CHO RD-HGA16 cells; Trace amine-associated receptor 1 (Homo sapiens), Q96RJ0; vehicle wells 0%, saturating PEA agonist 100%; activation, % at 3 µM; actives 0.99% (n = 360,000); AID 624467, 2012;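 active = activation above the mean activation of all test compounds in the run plus 3 SD, cut at about 38% in these data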
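Assay system: CHO-derived RD-HGA16 cells with stable Gα16 and human TAAR1; timing: 17-24 h seeding, 75 min 37 °C dye, 30 min RT; read-out: % activation from peak over basal fluorescence ratio, DMSO-to-PEA scaled; measured by: kinetic Fluo-8 calcium fluorescence; benchmarks: low control DMSO, high control PEA (EC100); doses: 3 µM single concentration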
OX1R antag-2 = antagonists of human orexin 1 receptor (OX1R). Orexin/Hypocretin receptor type 1 (Homo sapiens), O43613. OX1R-expressing cells, FRET antagonist read-out. inhibition, % at 6.6 µM. actives 1.8% (n = 330,000); in the data active = inhibition mostly above about 38%, no sharp cut-off; inactive = mostly below about 40%;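 note: 0% = agonist challenge alone and 100% = reference antagonist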
CHO parental Ca = ATP-evoked calcium signal inhibitors, parental CHO, primary screen, counter-screen for OX1R antagonist project, cell-based, fluorescence, Fluo-8 calcium dye | parental CHO-K1, ATP-induced calcium, Fluo-8 fluorescence | inhibition, % at 5.6 µM | actives 0.63% (n = 330,000);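 active = inhibition above that plate's mean sample inhibition plus 3 SD, cut at about 26% in these data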;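 note: 0% = ATP-challenged DMSO wells and 100% = DMSO wells without ATP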
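Measured by: calcium-sensitive Fluo-8 fluorescence / Test system: CHO parental line / Controls: ATP-challenged DMSO wells low, unchallenged DMSO wells high / Measure: % inhibition / Compound: single nominal dose of 5.6 µM per compound / Replicates: single well per compound, no replicates / Reagent: ATP as calcium-mobilizing challenge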
GPR7 antag = GPR7 receptor antagonists, primary screen, cell-based, fluorescence, single concentration. GPR7-expressing cells, fluorescence antagonist assay. inhibition, % at 4.4 µM. actives 1.1% (n = 290,000); in the data active = inhibition above about 16%, passing the limit was not always enough;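 note: cells stimulated with the agonist NPW; 0% = agonist with vehicle and 100% = vehicle without agonist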
TAAR1 ag conf = human TAAR1 agonists, retest of hits, confirmation, Fluo-8 calcium fluorescence, CHO RD-HGA16 cells | scaled: DMSO 0%, maximal phenethylamine 100% | actives 82% (n = 2,400) | activation, % at 3 µM | shares compounds with TAAR1 ag;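 active = activation above a cutoff set at the run's mean compound activation plus 3 SD, cut at about 39% in these data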
Ga16 nonsel ag = nonselective calcium mobilization agonists, CHO-Ga16 cells, counter-screen for hTAAR1 agonist project, cell-based, fluorescence, CHO-Ga16 parental line. AID 651787, 2012. Fluo-8 calcium fluorescence; normalized to maximal ATP response, DMSO zero. activation, % at 3 µM. shares compounds with TAAR1 ag. actives 50% (n = 2,400);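 active = activation above the run cutoff, the mean activation over all tested wells plus 3 SD, cut at about 12% in these data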;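 note: 0% = DMSO wells and 100% = maximal ATP response on the peak over basal ratio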
TAAR1 desensitize = TAAR1 desensitization by agonist hits, confirmation, counter-screen for TAAR1 agonist project, cell-based, fluorescence, tachyphylaxis. shares compounds with TAAR1 ag. CHO RD-HGA16 hTAAR1, Fluo-8 calcium, beta-PEA response inhibition. inhibition, % at 3 µM. actives 46% (n = 2,400);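 active = inhibition above the run cutoff, the mean inhibition of all test compounds plus 3 SD, cut at about 49% in these data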;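 note: beta-PEA stimulus applied at its EC80; loss of beta-PEA calcium signal after compound pretreatment read as receptor desensitization; 0% = DMSO with beta-PEA at EC80 and 100% = DMSO alone without agonist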
Ga16 antag count = inhibition of ATP-evoked calcium response in CHO-Ga16 cells, counter-screen for TAAR1 agonist project, cell-based, fluorescence; shares compounds with TAAR1 ag; CHO-Ga16 ATP-induced calcium, Fluo-8 fluorescence; inhibition, % at 3 µM; actives 39% (n = 2,400);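 active = inhibition above the plate's mean compound inhibition plus 3 SD, computed per plate, cut at about 22% in these data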;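 note: 0% = EC80 ATP with DMSO and 100% = DMSO wells without ATP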
* = called active by the depositor; / = no result shown.

SMILES | OX1R antag-1 | TAAR1 antagonist | TAAR1 ag | OX1R antag-2 | CHO parental Ca | GPR7 antag | TAAR1 ag conf | Ga16 nonsel ag | TAAR1 desensitize | Ga16 antag count
CC(=Nc1ccccc1N)c1c(O)n(C)c(=O)[nH]c1=O | -9.8 | -18.8 | 0.5 | 9.5 | -13.0 | 5.8 | / | / | / | /
COC(=O)C1=C(c2cc3ccccc3o2)C[C@@H]2CC[C@H]1N2C(=O)NCc1ccc(F)cc1 | -24.9 | -7.6 | 10.8 | 31.6 | -5.8 | / | / | / | / | /
C[C@]12CC3CC(N)(C1)C[C@@](C)(C3)C2 | -13.6 | -11.7 | 6.6 | 21.6 | -8.1 | / | / | / | / | /
CCOc1ccc(NC(=O)c2c(C)nn(Cc3ccccc3)c2Cl)cc1 | -26.5 | 63.6* | 53.7* | 2.0 | -6.6 | 2.8 | 78.7* | 43.3* | 75.7* | 46.3*
CC1CCSP(=O)(Oc2ccccc2)O1 (centres undefined) | -8.8 | -3.7 | 3.0 | 5.0 | -6.4 | -1.8 | / | / | / | /
Cc1ccc(N2CCNCC2C)cc1 (centres undefined) | / | -6.8 | 0.0 | / | / | / | / | / | / | /
CCCCn1c(O)c(C(CC)=NCc2ccc(F)cc2)c(=O)[nH]c1=O | -16.3 | 20.9 | 15.4 | 3.5 | -15.4 | -15.8 | / | / | / | /
CCCCn1c(O)c(C(CC)=NCCc2ccccc2)c(=O)[nH]c1=O | -14.1 | 70.0* | 58.0* | 6.5 | -10.4 | -9.8 | 68.4* | 6.9 | 42.6 | 23.4*
NCCc1ccc(O)cc1 | 4.4 | 88.9* | 118.2* | 9.9 | 9.9 | -6.4 | 98.7* | 2.7 | 94.2* | 1.3
COC(=O)C1=C(c2cc3ccccc3s2)C[C@@H]2CC[C@H]1N2C(=O)NCc1ccc(C(F)(F)F)cc1 | -26.4 | -8.8 | 6.2 | 15.1 | -29.1 | / | / | / | / | /
COc1ccc2[nH]c3c(c2c1)CCNC3 | -2.3 | -14.5 | 44.3* | 2.0 | -10.6 | / | 59.2* | 0.3 | 27.4 | 5.3
Clc1ccc(CCNCc2ccncc2)c(Cl)c1 | -15.4 | 51.6* | 74.5* | -5.4 | -11.8 | 13.0 | 89.3* | 5.4 | 71.5* | 0.8
Nc1c(C(=O)NCCc2ccccc2)c2nc3ccccc3nc2n1CCN1CCOCC1 | 24.2 | 73.6* | 71.1* | 12.4 | 19.3 | 2.5 | 31.9 | 13.0* | 47.1 | 43.3*
O=C1C2CC=CCC2C(=O)N1SC(Cl)(Cl)Cl (centres undefined) | / | 53.8* | 57.4* | / | / | / | 42.9* | 25.8* | 55.0* | 48.9*
C=CCn1c(O)c(C(CC)=NCCc2ccccc2)c(=O)[nH]c1=O | -31.0 | 29.9 | 73.6* | 19.5 | -9.2 | -12.0 | 77.9* | 4.8 | 40.2 | 4.9
CCCCCc1nc2c(c(=O)c3ccccc3n2C)c(=O)n1C1CCCCCC1 | -7.8 | 84.9* | 124.5* | 18.8 | -15.0 | -4.0 | 121.7* | 95.9* | 92.9* | 84.6*
COc1ccc(CNCCc2ccc(Cl)cc2Cl)cc1 | -4.5 | -1.8 | 5.2 | 3.9 | -6.6 | -10.2 | / | / | / | /
c1cnc(N2CCNCC2)nc1 | -7.5 | -19.6 | 23.4 | 16.8 | -6.3 | -10.4 | / | / | / | /
COc1ccc(CN2CCN(c3ccccc3)CC2)c(C)c1C | -23.1 | -16.0 | 3.5 | 6.6 | -16.0 | -6.0 | / | / | / | /
c1ccc2cc(CC3=NCCN3)ccc2c1 | -12.3 | 66.1* | 87.1* | 16.6 | -20.7 | -3.0 | 98.1* | 3.0 | 86.7* | 3.7
Cc1cccc(N2C(=O)NC(=O)/C(=C\c3cc(C)n(-c4sc5c(c4C#N)CCCC5)c3C)C2=O)c1C | -15.0 | 9.4 | 4.9 | 8.7 | -6.1 | -0.2 | / | / | / | /
N[C@@H]1C[C@H]1c1ccccc1 | -5.0 | 78.2* | 80.0* | 13.7 | -9.8 | / | 98.6* | 9.9 | 85.8* | -2.0
CCOC(=O)c1c(-n2c(C)cc(C=C3C(=O)NC(=O)NC3=O)c2C)sc2c1CCCC2 | -15.7 | 35.2 | 46.8* | 14.5 | -18.8 | -8.3 | 52.6* | 27.9* | 44.4 | 37.6*
C/C(=N\N1CCCCC1)c1c(O)[nH]c(=O)[nH]c1=O | -7.8 | -9.5 | 0.2 | 13.6 | 0.5 | -1.9 | / | / | / | /
CCCCCc1nc2ccccc2c(=O)n1-c1ccccc1[N+](=O)[O-] | -40.5 | -12.8 | -1.1 | 12.3 | -21.1 | -0.8 | / | / | / | /
SMILES | OX1R antag-1 | TAAR1 antagonist | TAAR1 ag | OX1R antag-2 | CHO parental Ca | GPR7 antag | TAAR1 ag conf | Ga16 nonsel ag | TAAR1 desensitize | Ga16 antag count
Cc1ccccc1CCNCc1ccc(Br)cc1 | -13.3 | 50.1* | 70.5* | 5.3 | -5.3 | 2.0 | 93.0* | 13.7* | 66.6* | 11.9
CCC(=NCCc1ccccc1)c1c(O)n(C)c(=O)n(C)c1=O | 2.4 | -3.2 | 62.4* | 3.7 | 1.8 | -8.4 | 60.6* | 10.2 | 40.0 | 32.2*
Cc1c(-c2cccc(Cl)c2)nc2ccccc2c1C(=O)N1CCC2(CC1)OCCO2 | -27.3 | 22.6 | 9.1 | 17.7 | -19.9 | -4.1 | / | / | / | /
c1ccc(Cc2cnc(N3CCNCC3)nc2)cc1 | / | -17.6 | 44.6* | / | / | / | 58.2* | -0.1 | 19.0 | 5.5
CN1CN(c2ccccc2)C2(CCN(CCCSc3ccccc3NC(=O)/C=C/c3ccccc3)CC2)C1=O | / | 101.8* | 122.2* | / | / | / | 125.2* | 97.3* | 106.6* | 96.6*
CCCCS(=O)(=O)N1CCN(C(=N)N[N+](=O)[O-])CC1 | -7.8 | 12.8 | 13.4 | 19.8 | -0.3 | -5.9 | / | / | / | /

Bioassay records from PubChem.
